According to the array DNA melting data of Ke et al. (doi:10.1101/2024.01.08.574731):

Columns and labels:
[1] = folding enthalpy; higher = less favourable; fluorescence melt of hairpins on a sequencing array, two-state fit; settings: sodium 0.088 M
Outline: (§1)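 On a sequenced MiSeq flow cell, library hairpins with annealed Cy3 and quencher oligos were imaged for Cy3 fluorescence in 2.5 °C steps up to 60 °C, in 50 mM Na-HEPES pH 8.0, 25 mM NaCl. Normalisation used pre-quench Cy3 and control constructs. Bootstrapped two-state fits gave melting temperature and folding enthalpy, combined by inverse variance across four replicates and with fitted temperatures raised by 9.35 °C to match UV melts.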

[2] = melting temperature; fluorescence melt of hairpins on a sequencing array, two-state fit, raised by 9.35 °C to match UV melts; settings: sodium 0.088 M
Outline: as §1

| Sequence | folding enthalpy [1] | Tm [2] |
| --- | --- | --- |
| GAACCTGGAAACAGATTC (((.(((....))).))) | -17.9 kcal/mol | 31.9 °C |
| GACAGCGAAAGCTAAGTC ((((((....)))..))) | -17.5 kcal/mol | 38.2 °C |
| AAGAGGAAACTCTT (((((....))))) | -9.65 kcal/mol | 28 °C |
| GATCAGGTGGCTGATC ((((((....)))))) | -31.6 kcal/mol | 50.5 °C |
| GCCAAGCGAAAGCGTAGC ((.(.((....)).).)) | -13.3 kcal/mol | 47.5 °C |
| GGTCGAGGAAACTTGGCC ((.(.((....)).).)) | -25.3 kcal/mol | 42.4 °C |
| GGAAGTGGAAACACCTCC (((.(((....))).))) | -23.5 kcal/mol | 36.6 °C |
| GTTATTCGAAAGAAGAAC (((.(((....))).))) | -28.3 kcal/mol | 42.7 °C |
| GTTATTGAAAAATAAC ((((((....)))))) | -25 kcal/mol | 37.5 °C |
| GTGCACGAAAGTGTCCAC ((((((....)))..))) | -10.8 kcal/mol | 34.8 °C |
| GAATCGCGAAAGCGTTTC (((.(((....))).))) | -21.9 kcal/mol | 46.2 °C |
| GCCGCCGGAAACGACGGC ((((.((....)).)))) | -33.7 kcal/mol | 67 °C |
| GTGCACCGAAAGGTCAC (((.(((....)))))) | -26.3 kcal/mol | 52.5 °C |
| GCTCGGGGAAACCCAAGC (((.(((....))).))) | -17.8 kcal/mol | 45.3 °C |
| GGAGTCGAAAGACATCC ((((((....))).))) | -18.2 kcal/mol | 42.8 °C |
| GGTGACGAAAGTCGCACC ((((((....)))..))) | -13.9 kcal/mol | 45.6 °C |
| GTATGACGAAAGTCTAC (((.(((....)))))) | -16.9 kcal/mol | 39 °C |
| GCATTAGGAAACTAATGC (((((((....))))))) | -44.6 kcal/mol | 55.6 °C |
| GATCCGTTACCGGATC ((((((....)))))) | -34.6 kcal/mol | 59.5 °C |
| GATGCCGAAAGGCATATC ((((((....)))..))) | -11 kcal/mol | 55.7 °C |
| GATCCGTACCGGATC ((((((...)))))) | -34.8 kcal/mol | 58.9 °C |
| GACTGCGAAAGCAAAGTC ((((((....)))..))) | -21.7 kcal/mol | 47 °C |
| GGGGGCGAAAGCCTTCCC ((((((....)))..))) | -13.1 kcal/mol | 42.3 °C |

| Sequence | folding enthalpy [1] | Tm [2] |
| --- | --- | --- |
| GAGTCGAAAGACTC (((((....))))) | -29.4 kcal/mol | 60.8 °C |
| GGCGGCGAAAGCCTCGCC ((((((....)))..))) | -20.8 kcal/mol | 55.4 °C |
| GCGTCTGGAAACAGGTGC ((..(((....)))..)) | -28.3 kcal/mol | 41.8 °C |
| GTTTCCCGAAAGGGCAAC (((.(((....))).))) | -21.7 kcal/mol | 42 °C |
| GCAGATCGAAAGATGTGC (((.(((....))).))) | -35.1 kcal/mol | 53.6 °C |
| GCAGAAGGAAACTTCTGC (((((((....))))))) | -44.4 kcal/mol | 60.7 °C |
| GATCCCTAAGGGATC ((((((...)))))) | -38.4 kcal/mol | 60.2 °C |
| GCTACGGGAAACTGTGGC ((.((.(....).)).)) | -30.7 kcal/mol | 41.1 °C |
| GCCCCGCGAAAGCGTAGC ((..(((....)))..)) | -9.13 kcal/mol | 35.8 °C |
| GCGATACTTCGC ((((....)))) | -25.9 kcal/mol | 52.7 °C |
| GCCATGCGAAAGCCTGGC ((((.((....)).)))) | -31.2 kcal/mol | 62.8 °C |
| GATCAAGGGTTGATC ((((((...)))))) | -24 kcal/mol | 40.3 °C |
| GTGGGGAAACCCAC (((((....))))) | -25.7 kcal/mol | 62 °C |
| GAGGTAGAAATACCTC ((((((....)))))) | -33.5 kcal/mol | 50.2 °C |
| GTACACGAAAGTGGCTAC ((((((....)))..))) | -13.9 kcal/mol | 35.7 °C |
| GTGCCTCGAAAGAGACAC (((.(((....))).))) | -42.5 kcal/mol | 52.6 °C |
| GTACCCGAAAGGGGTTAC ((((((....)))..))) | -10.1 kcal/mol | 35.2 °C |
| GTCCAAGGAAACTTGAAC ((.((((....)))).)) | -16.9 kcal/mol | 29.2 °C |
| GGCAACGAAAGTTGGCC ((((((....))).))) | -18.7 kcal/mol | 64 °C |
| GGACATGGAAACGTGTTC (.(((.(....).))).) | -23.8 kcal/mol | 35 °C |
| GACTGCGAAAGCAGAGTC ((((((....)))..))) | -11.8 kcal/mol | 45.1 °C |
| GATCCCCTGAGGGATC ((((((....)))))) | -31.8 kcal/mol | 61.9 °C |
| GCTGCGCGAAAGCCAAGC (((..((....))..))) | -18.9 kcal/mol | 48.9 °C |

| Sequence | folding enthalpy [1] | Tm [2] |
| --- | --- | --- |
| GCCTTGGGAAACCAAGAC (.(((((....))))).) | -19.3 kcal/mol | 38.7 °C |
| GCCCTCGAAAGAGTGGGC ((((((....)))..))) | -25.6 kcal/mol | 52.7 °C |
| GATCTTTAGAAAGATC ((((((....)))))) | -31.1 kcal/mol | 40.6 °C |
| GTTACGTCGAAAGACAAC (((..(((....)))))) | -10.3 kcal/mol | 24.5 °C |
| GTTGGGCGAAAGCCAAAC (((.(((....))).))) | -21.5 kcal/mol | 56.9 °C |
| GCTGTACGAAAGTAGAGC (((.(((....))).))) | -35.3 kcal/mol | 51.7 °C |
| GCTTCGCGAAAGCGTGGC ((..(((....)))..)) | -17.4 kcal/mol | 53.3 °C |
| GCAGCTGGAAACAGCCAC (..((((....))))..) | -10.6 kcal/mol | 31 °C |
| GACCCCGAAAGGGCCGTC ((((((....)))..))) | -14 kcal/mol | 35.7 °C |
| GTCCTGGGAAACTAGGAC (((((.(....).))))) | -42.9 kcal/mol | 49.1 °C |
| GTCGCTGGAAACAGCGGC (.(((((....))))).) | -23.4 kcal/mol | 65.6 °C |
| GCGATACGTCGC ((((....)))) | -30.6 kcal/mol | 54.4 °C |
| GACGAGCGAAAGCTTGTC (((.(((....))).))) | -36.8 kcal/mol | 61.2 °C |
| GCGCTGCGAAAGCATTGC ((..(((....)))..)) | -17.2 kcal/mol | 41.1 °C |
| GAAACCGAAAGGTTATTC ((((((....)))..))) | -12.4 kcal/mol | 29.6 °C |
| GTGGTTCGAAAGAATCAC (((.(((....))).))) | -47.5 kcal/mol | 53.7 °C |
| GATCTAGTGTTAGATC ((((((....)))))) | -30 kcal/mol | 40.6 °C |
| GAGACACGAAAGTGCCTC (((.(((....))).))) | -33.4 kcal/mol | 51.3 °C |
| GATCATGATTATGATC ((((((....)))))) | -29.5 kcal/mol | 47.5 °C |
| GATCGTGGCAACGATC ((((((....)))))) | -32.8 kcal/mol | 67.6 °C |
| GACATGCGAAAGCAGGTC (((.(((....))).))) | -29.8 kcal/mol | 65.7 °C |
| GATCATAGTGATGATC ((((((....)))))) | -36.5 kcal/mol | 47.3 °C |
| GGGTCCGAAAGGACGCCC ((((((....)))..))) | -10.3 kcal/mol | 48.9 °C |
